Measured values reported in ChEMBL document CHEMBL4715822, “Structure-based lead optimization to improve antiviral potency and ADMET properties of phenyl-1H-pyrrole-carboxamide entry inhibitors targeted to HIV-1 gp120” (Eur J Med Chem, 2018).
≈ marks a conversion by molar mass, not a printed value.

Columns and labels:
[1] = system: Human immunodeficiency virus 1; assay: Antiviral activity against HIV-1 HXB-2 infected in human TZM-bl cells assessed as reduction in viral infection pretreated for 30 mins before viral infection and measured after 3 days by luciferase based single cycle infection assay; assay type: functional, organism-based; settings: Human immunodeficiency virus 1, M:B_HXB2R
TZM = assay: (§1) Cytotoxicity against human TZM-bl cells assessed as reduction in cell viability incubated for 3 days by XTT assay; assay type: cell-based; settings: tzm, 72 h, time 3 day
[2] = Antiviral activity against HIV-1 3B infected in human MT2 cells assessed as reduction in viral infection pretreated for 30 mins before viral infection and measured after 4 days by ELISA based multi cycle infection assay; assay type: functional, cell-based; settings: Human immunodeficiency virus 1, M:B_HXB2R
MT2 = assay: (§2) Cytotoxicity against human MT2 cells assessed as reduction in cell viability incubated for 4 days by XTT assay; assay type: cell-based; settings: mt2, 96 h, time 4 day
[3] = as §1; assay type: cell-based; settings: TZM-bl cells, time 3 day
[4] = as §2; assay type: cell-based; settings: MT2 cells, time 4 day
[5] = Induction viral infection in pseudovirus HIV1 ADA infected in dog Cf2Th-CCR5 cells incubated for overnight followed by pretreated for 30 mins and added to cells measured after 48 hrs by luciferase-based assay; assay type: cell-based; settings: human immunodeficiency virus 1, cf2th-ccr5, 48.5 h
[6] = Cytotoxicity against dog Cf2Th-CCR5 cells assessed as reduction in cell viability incubated for 48 hrs by XTT assay; assay type: cell-based, Canis lupus familiaris; settings: for CC50: cf2th-ccr5, 48 h
[7] = system: Human immunodeficiency virus 1; assay: Antiviral activity against HIV-1 3B infected in human H9 cells assessed as reduction in viral transmission to TZM-bl cells incubated for 48 hrs by luciferase based assay; assay type: functional, organism-based; settings: Human immunodeficiency virus 1, 3B, H9, 48 h
[8] = system: Human immunodeficiency virus 1; assay: Antiviral activity against HIV-1 ADA infected in human MOLT-4 cells assessed as reduction in viral transmission to TZM-bl cells incubated for 48 hrs by luciferase based assay; assay type: functional, organism-based; settings: Human immunodeficiency virus 1, ADA, MOLT-4, 48 h
[9] = system: Human immunodeficiency virus 1; assay: Antiviral activity against pseudovirus HIV-1 HXB-2 harboring Env A204D mutant infected in human U87.CD4.CXCR4 cells assessed as reduction in viral infection pretreated for 30 mins before viral infection and measured after 3 days by luciferase based assay; assay type: functional, cell-based, M:B_HXB2R
In short: (§3)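 Pseudoviruses made in HEK293T by co-transfecting an Env-deleted backbone (pSG3Δenv or pNL4-3.Luc.R-.E-) with an HXB-2 Env plasmid carrying single or double substitutions; Env sequences confirmed by sequencing. Virus pretreated 30 min with graded compound, added to U87-CD4-CXCR4 cells (1 × 10⁴/well, plated overnight), incubated 3 days. Cells lysed, luciferase measured, IC50 calculated.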

[10] = system: Human immunodeficiency virus 1; assay: Antiviral activity against pseudovirus HIV-1 HXB-2 harboring Env I424F mutant infected in human U87.CD4.CXCR4 cells assessed as reduction in viral infection pretreated for 30 mins before viral infection and measured after 3 days by luciferase based assay; assay type: functional, cell-based, M:B_HXB2R; in short: as §3
[11] = Solubility in 5% DMSO at pH 7.4 at 500 uM incubated for 90 mins in shaker by spectrophotometry; assay type: physicochemical
In short: (§4)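 DMSO stock diluted to 500 μM in universal aqueous buffer pH 7.4 with 2 or 5% DMSO final; quadruplicate, 90 min shaking at room temperature in filter plate, vacuum filtered; filtrate in 20% acetonitrile read by UV absorbance at six wavelengths. Filtrate/standard ratio binned as ~500, 100–500 or <100 μM.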

[12] = Solubility in 2 % DMSO at pH 7.4 at 500 uM incubated for 90 mins in shaker by spectrophotometry; assay type: physicochemical; in short: as §4
[13] = Apparent permeability across apical to basolateral side in human Caco2 cells incubated for 2 hrs by LC-MS/MS analysis; assay type: ADME, cell-based, Caco-2; settings: Caco-2
In short: (§5)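 Caco-2 monolayers grown three weeks to differentiate; compound in transport buffer pH 7.4 (glucose, 10 mM HEPES, HBSS) added apical (A-B) or basal (B-A) side, with or without 100 μM verapamil; 2 h incubation, both sides sampled. Lucifer yellow 100 μM on A side checks integrity (≤2% transport). Papp = (dQ/dt)/(C0 × A); efflux ratio = Papp(B→A)/Papp(A→B).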

[14] = Apparent permeability across basolateral to apical side in human Caco2 cells incubated for 2 hrs by LC-MS/MS analysis; assay type: ADME, cell-based, Caco-2; settings: Caco-2; in short: as §5
[15] = Metabolic stability in human liver microsomes assessed as parent compound remaining at 3 uM incubated for 120 mins by LC-MS/MS analysis; assay type: ADME, Microsome; settings: read-out: Stabilty
[16] = Metabolic stability in human liver microsomes assessed as intrinsic clearance at 3 uM incubated for 120 mins by LC-MS/MS analysis; assay type: ADME, Microsome; settings: read-out: CLH
[17] = Protein binding in human plasma assessed as unbound fraction at 5 uM by LC-MS/MS analysis; assay type: ADME, cell-free
[18] = Cytotoxicity against human PBMC cells assessed as reduction in cell viability incubated for 1 hr followed by complete medium addition and measured after 48 hrs by XTT assay; assay type: cell-based
[19] = system: Human immunodeficiency virus 1; assay: Antiviral activity against pseudovirus HIV-1 HXB-2 harboring Env M434I mutant infected in human U87.CD4.CXCR4 cells assessed as reduction in viral infection pretreated for 30 mins before viral infection and measured after 3 days by luciferase based assay; assay type: functional, cell-based, M:B_HXB2R; in short: as §3
[20] = Inhibition of HIV1 gp120-mediated cell-cell fusion between viral envelope expressing in human HL2/3 cells to CD4/CCR5 receptor expressing in human TZM-bl cells after 1 hr by luciferase reporter gene assay; assay type: cell-based; settings: Human immunodeficiency virus 1, HL2/3, 1 h

| Compound | IC50 [1] | CC50 (TZM) | IC50 [2] | CC50 (MT2) | further results |
| --- | --- | --- | --- | --- | --- |
| CNC[C@H](NC(=O)c1ccc(-c2cc(F)c(Cl)c(F)c2)[nH]1)c1nc(CO)cs1 | 0.23 µM | 18 µM | 0.18 µM | 18.8 µM |  |
| NC[C@H](NC(=O)c1ccc(-c2ccc(C(F)(F)F)cc2)[nH]1)c1ncc(CO)s1 |  | 35.6 µM |  | 36 µM |  |
| NC[C@H](NC(=O)c1ccc(-c2cc(F)c(Cl)c(F)c2)[nH]1)c1ncc(CO)o1 |  |  |  |  | CC50 at 72 h [3]: 27.7 µM; CC50 at 96 h [4]: 26.5 µM |
| NC[C@H](NC(=O)c1ccc(-c2ccc(C(F)(F)F)c(F)c2)[nH]1)c1ncc(CO)s1 | 0.44 µM | 30.5 µM | 0.25 µM | 25.6 µM |  |
| NC[C@@H](NC(=O)c1ccc(-c2cc(F)c(Cl)c(F)c2)[nH]1)c1ncc(CO)s1 |  |  |  |  | CC50 at 72 h [3]: 20.6 µM; CC50 at 96 h [4]: 17.4 µM |
| NC[C@@H](NC(=O)c1ccc(-c2ccc(C(F)(F)F)c(F)c2)[nH]1)c1nc(CO)c(CO)s1 | 1.8 µM | > 65.4 µM | 2 µM | 72.4 µM |  |
| CNC[C@H](NC(=O)c1ccc(-c2ccc(C(F)(F)F)cc2)[nH]1)c1nc(CO)cs1 | 0.31 µM | 22.4 µM | 0.1 µM | 17 µM |  |
| NC[C@H](NC(=O)c1ccc(-c2ccc(C(F)(F)F)c(F)c2)[nH]1)c1nc(CO)c(CO)s1 | 3.1 µM | > 65 µM | 3.6 µM | 92.3 µM |  |
| Cc1c(F)cc(-c2ccc(C(=O)N[C@H](CN)c3ncc(CO)s3)[nH]2)cc1F | 0.2 µM | 32.9 µM | 0.2 µM | 26.8 µM |  |
| CC(C)(O)c1csc([C@@H](CN)NC(=O)c2ccc(-c3cc(F)c(Cl)c(F)c3)[nH]2)n1 | 0.56 µM | 27.2 µM | 0.8 µM | 18 µM |  |
| NC[C@H](NC(=O)c1ccc(-c2cc(F)c(Cl)c(F)c2)[nH]1)c1nc(CO)cs1 |  |  |  |  | CC50 at 72 h [3]: 42.1 µM; CC50 at 96 h [4]: 32.6 µM; Activity [5]: Non-Toxic; CC50 at 48 h ([6]; Cf2Th-CCR5 cells): > 51 µM; IC50 [7]: 0.079 µM; IC50 [8]: 0.44 µM; IC50 [9]: 0.87 µM; IC50 [10]: 1.3 µM; solubility kinetic at […], 500 µM [11]: 500 µM (≈ 206 µg/mL); solubility kinetic at […], 500 µM [12]: 100 µM (≈ 41.3 µg/mL); Papp A→B at 2 h [13]: 0.471 ×10⁻⁶ cm/s; Papp B→A at 2 h [14]: 17 ×10⁻⁶ cm/s; remaining at 2 h, 3 µM [15]: 90.4%; microsomal CLint at 3 µM [16]: 1.6 µL/min/mg; fraction unbound at 5 µM [17]: 0.00281; CC50 at 49 h [18]: 61 µM |
| NC[C@@H](NC(=O)c1ccc(-c2ccc(C(F)(F)F)c(F)c2)[nH]1)c1ncc(CO)s1 | 0.2 µM | 18.5 µM | 0.24 µM | 21.5 µM |  |
| NC[C@H](NC(=O)c1ccc(-c2cc(F)c(C(F)(F)F)c(F)c2)[nH]1)c1ncc(CO)s1 |  |  |  |  | CC50 at 72 h [3]: 23 µM; CC50 at 96 h [4]: 14.3 µM |
| CC(C)(O)c1csc([C@H](CN)NC(=O)c2ccc(-c3cc(F)c(Cl)c(F)c3)[nH]2)n1 | 0.23 µM | 28.4 µM | 0.25 µM | 16.6 µM |  |
| NC[C@H](NC(=O)c1ccc(-c2cc(F)c(Cl)c(F)c2)[nH]1)c1nc(CO)c(CO)s1 | 2.3 µM | > 70 µM | 3 µM | 96.7 µM |  |
| NC[C@@H](NC(=O)c1ccc(-c2cc(F)c(Cl)c(F)c2)[nH]1)c1nc(CO)c(CO)s1 | 2.7 µM | 53 µM | 3.34 µM | 89.9 µM |  |

| Compound | IC50 [1] | CC50 (TZM) | IC50 [2] | CC50 (MT2) | further results |
| --- | --- | --- | --- | --- | --- |
| NC[C@@H](NC(=O)c1ccc(-c2cc(F)c(Cl)c(F)c2)[nH]1)c1nc(CO)cs1 |  | 27.7 µM |  | 29.6 µM |  |
| Cc1c(F)cc(-c2ccc(C(=O)N[C@H](CN)c3nc(CO)cs3)[nH]2)cc1F | 0.54 µM | 20.6 µM | 0.6 µM | 15.9 µM |  |
| NC[C@@H](NC(=O)c1ccc(-c2ccc(C(F)(F)F)c(F)c2)[nH]1)c1nc(CO)cs1 |  | 17.3 µM |  | 20.5 µM |  |
| COC(C)(C)c1csc([C@@H](CN)NC(=O)c2ccc(-c3cc(F)c(Cl)c(F)c3)[nH]2)n1 | 9.3 µM | 39.6 µM | 6.1 µM | 29.5 µM |  |
| Cc1c(F)cc(-c2ccc(C(=O)N[C@@H](CN)c3ncc(CO)s3)[nH]2)cc1F | 0.47 µM | 33.2 µM | 0.2 µM | 27 µM |  |
| NC[C@@H](NC(=O)c1ccc(-c2ccc(C(F)(F)F)cc2)[nH]1)c1ncc(CO)s1 |  |  |  | 32 µM | Activity [5]: Non-Toxic; CC50 [6]: 37.7 µM; IC50 [8]: 1 µM; IC50 [19]: 0.97 µM; CC50 at 49 h [18]: 61 µM |
| NC[C@@H](NC(=O)c1ccc(-c2cc(F)c(Cl)c(F)c2)[nH]1)c1ncc(CO)o1 |  |  |  |  | CC50 at 72 h [3]: 30.9 µM; CC50 at 96 h [4]: 44.7 µM |
| CNC[C@@H](NC(=O)c1ccc(-c2ccc(C(F)(F)F)cc2)[nH]1)c1nc(CO)cs1 | 0.62 µM | 23.5 µM | 0.6 µM | 19.8 µM |  |
| NC[C@H](NC(=O)c1ccc(-c2ccc(C(F)(F)F)cc2)[nH]1)c1nc(CO)cs1 | 0.47 µM | 24.4 µM | 0.3 µM | 16.3 µM |  |
| Cc1c(F)cc(-c2ccc(C(=O)N[C@@H](CN)c3nc(CO)cs3)[nH]2)cc1F | 0.18 µM | 18.5 µM | 0.18 µM | 25.5 µM |  |
| NC[C@@H](NC(=O)c1ccc(-c2ccc(C(F)(F)F)cc2)[nH]1)c1nc(CO)cs1 | 0.9 µM | 27.6 µM | 1.75 µM | 15.1 µM |  |
| CNC[C@@H](NC(=O)c1ccc(-c2cc(F)c(Cl)c(F)c2)[nH]1)c1nc(CO)cs1 | 0.25 µM | 23.8 µM | 0.4 µM | 24 µM |  |
| NC[C@H](NC(=O)c1ccc(-c2cc(F)c(Cl)c(F)c2)[nH]1)c1ncc(CO)s1 |  |  |  |  | CC50 at 72 h [3]: 39.5 µM; CC50 at 96 h [4]: 37 µM; CC50 at 49 h [18]: > 60 µM |
| NC[C@@H](NC(=O)c1ccc(-c2cc(F)c(C(F)(F)F)c(F)c2)[nH]1)c1ncc(CO)s1 |  |  |  |  | CC50 at 72 h [3]: 23.5 µM; CC50 at 96 h [4]: 15.5 µM |
| CC1(C)CC(NC(=O)C(=O)Nc2ccc(Cl)cc2)CC(C)(C)N1 |  |  |  |  | IC50 [20]: 9.1 µM; CC50 [6]: > 60 µM |
